Experimental findings from ChEMBL document CHEMBL1147230, “Novel oxylipin metabolites from the brown alga Eisenia bicyclis” (2003) are described below.

Type in all cases: functional
Assay [1] has as its system Bacillus subtilis. The experiment in a line: Antibacterial activity against Bacillus subtilis after 12 hrs relative to vancomycin. The method, boiled down:
(§1)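 Paper disk diffusion: 0.1 mg sample loaded per disk, incubated on bouillon culture medium at 37 °C. Inhibition zone diameter measured after 12 h. Activity expressed relative to a vancomycin standard disk (0.1 mg).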

The test system of assay [2] is Staphylococcus aureus. The experiment in a line: Antibacterial activity against Staphylococcus aureus after 12 hrs relative to vancomycin. Summed up: as §1
For assay [3], the system named is Staphylococcus aureus. Kind of assay: Antibacterial activity against Staphylococcus aureus after 12 hrs. The method, boiled down: (§2)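 Paper disk diffusion: 0.1 mg sample loaded per disk, incubated in bouillon culture medium at 37 °C for 12 h, then inhibition zone diameter measured. Activity expressed relative to vancomycin standard (0.1 mg per disk).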
Assay [4] concerns Bacillus subtilis. The experiment in a line: Antibacterial activity against Bacillus subtilis after 12 hrs. The method, boiled down: as §2

The structures appear in SMILES notation.

For the compound `CC[C@H]1O[C@@H]2[C@@H](/C=C\C/C=C\CCCCC(=O)O)[C@H]1C[C@H]2Cl`, the Activity in the assay with Bacillus subtilis [1] was found to be 0.43; in the assay on Staphylococcus aureus [2], 0.4.

In the case of `CC[C@@H]1OC(=O)CCCC/C=C\C/C=C\[C@H]2[C@H]1C[C@@H]1O[C@H]21` [ECKLONIALACTONE A], the Activity in the assay with Bacillus subtilis [1] was 0.3; in the assay on Staphylococcus aureus [2], 0.41.

On to `CC[C@H](Cl)[C@@H]1C[C@@H]2O[C@@H]2[C@H]1/C=C\C/C=C\CCCCC(=O)O` [EGREGIACHLORIDE A], for which the Activity came to 0.35 in the assay with Bacillus subtilis [1] and 0.47 in the assay with Staphylococcus aureus [2].

Turning to `CC[C@@H]1OC(=O)CCCC/C=C\C/C=C\[C@@H]2[C@@H](O)[C@H](Cl)C[C@H]21` [EISENIACHLORIDE A], the Activity with Bacillus subtilis [1] was found to be 0.36; in the assay with Staphylococcus aureus [2] it was 0.38.

For the compound `CC[C@@H]1OC(=O)CCCCCCC/C=C\[C@@H]2[C@@H](O)[C@H](Cl)C[C@H]21` [EISENIACHLORIDE B], the Activity in the assay with Bacillus subtilis [1] was 0.31; in the assay with Staphylococcus aureus [2], 0.53.

With `CC[C@@H]1OC(=O)CCC/C=C\C/C=C\C/C=C\[C@@H]2[C@@H](O)[C@H](Cl)C[C@H]21` [EISENIACHLORIDE C], the Activity in the assay on Bacillus subtilis [1] is 0.29; in the assay with Staphylococcus aureus [2], 0.34.

As to `CC[C@@H]1OC(=O)CCCCCCC/C=C\[C@@H]2[C@@H](O)[C@H](I)C[C@H]21` [EISENIAIODIDE B], the Activity in the assay with Bacillus subtilis [1] was determined as 0.28; with Staphylococcus aureus [2], 0.47.

For the compound `CN[C@H](CC(C)C)C(=O)N[C@H]1C(=O)N[C@@H](CC(N)=O)C(=O)N[C@H]2C(=O)N[C@H]3C(=O)N[C@H](C(=O)N[C@H](C(=O)O)c4cc(O)cc(O)c4-c4cc3ccc4O)[C@H](O)c3ccc(c(Cl)c3)Oc3cc2cc(c3O[C@@H]2O[C@H](CO)[C@@H](O)[C@H](O)[C@H]2O[C@H]2C[C@](C)(N)[C@H](O)[C@H](C)O2)Oc2ccc(cc2Cl)[C@H]1O` [VANCOMYCIN], the “inhibition zone (IZ)” value in the assay on Staphylococcus aureus [3] is recorded as 34.6 mm; in the assay on Bacillus subtilis [4], 26.8 mm. Also, the Activity with Bacillus subtilis [1] and in the assay on Staphylococcus aureus [2] was 1 each time.
